In ChEMBL document CHEMBL5316280, “Development of N-(1-Adamantyl)benzamides as Novel Anti-Inflammatory Multitarget Agents Acting as Dual Modulators of the Cannabinoid CB2 Receptor and Fatty Acid Amide Hydrolase” (J Med Chem, 2023):
Active and inactive are the calls of the source. The calls are words filed in the database; no cut-off is given here.

How the values were obtained:
[1] = Metal chelating activity assessed as Fe2+-compound complex formation incubated for 15 mins by Ferrozine based assay
Outline: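 FeSO₄ (25 µM) in water incubated with or without test compound (100 µM, DMSO) for 15 min at room temperature, 300 µL final. Ferrozine then added (1 mM final), shaken 15 min at room temperature. Absorbance of the ferrozine–Fe(II) magenta complex read at 562 nm; chelation seen as reduced complex formation.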

[2] = biological target: T1, Fatty-acid amide hydrolase 1 (Homo sapiens, UniProt O00519); experiment: Inhibition of recombinant human FAAH using AMC-AA as substrate preincubated for 10 mins followed by substrate addition measured after 2 hrs by fluorometric assay
T1 sequence (O00519 whole entry): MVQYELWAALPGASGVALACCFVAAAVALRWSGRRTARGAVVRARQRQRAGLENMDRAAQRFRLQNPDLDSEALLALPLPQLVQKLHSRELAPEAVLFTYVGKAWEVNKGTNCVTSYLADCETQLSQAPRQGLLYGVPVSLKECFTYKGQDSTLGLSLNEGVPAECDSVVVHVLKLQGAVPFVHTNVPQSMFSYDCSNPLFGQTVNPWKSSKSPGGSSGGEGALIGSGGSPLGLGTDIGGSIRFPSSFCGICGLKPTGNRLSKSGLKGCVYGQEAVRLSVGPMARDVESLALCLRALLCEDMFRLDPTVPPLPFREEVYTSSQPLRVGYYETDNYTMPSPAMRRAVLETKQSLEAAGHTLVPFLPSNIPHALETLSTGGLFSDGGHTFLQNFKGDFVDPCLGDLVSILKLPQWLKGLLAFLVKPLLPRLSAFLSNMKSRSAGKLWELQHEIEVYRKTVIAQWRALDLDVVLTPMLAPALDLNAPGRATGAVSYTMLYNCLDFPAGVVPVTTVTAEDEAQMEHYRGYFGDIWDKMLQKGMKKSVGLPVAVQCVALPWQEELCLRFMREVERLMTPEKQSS
Outline: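 Human recombinant FAAH preincubated with inhibitor at various concentrations in Tris-HCl 125 mM, Na₂EDTA 1 mM, pH 9.0, 10 min at room temperature with shaking. AMC-AA substrate then added (1 µM final); fluorescence read every 30 s for 2 h at 37 °C (ex 340/em 450 nm). Percent inhibition from no-inhibitor controls and no-enzyme blanks; IC50 from at least three independent runs in triplicate.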

Cannabinoid receptor 2 [3] = biological target: T2, Cannabinoid receptor 2 (Homo sapiens, UniProt P34972); experiment: Displacement of [3H]CP55940 from recombinant human CB2 receptor expressed in HEK293 cell membrane incubated for 90 mins by beta scintillation counter method; format: cell membranes
T2 sequence (P34972 whole entry): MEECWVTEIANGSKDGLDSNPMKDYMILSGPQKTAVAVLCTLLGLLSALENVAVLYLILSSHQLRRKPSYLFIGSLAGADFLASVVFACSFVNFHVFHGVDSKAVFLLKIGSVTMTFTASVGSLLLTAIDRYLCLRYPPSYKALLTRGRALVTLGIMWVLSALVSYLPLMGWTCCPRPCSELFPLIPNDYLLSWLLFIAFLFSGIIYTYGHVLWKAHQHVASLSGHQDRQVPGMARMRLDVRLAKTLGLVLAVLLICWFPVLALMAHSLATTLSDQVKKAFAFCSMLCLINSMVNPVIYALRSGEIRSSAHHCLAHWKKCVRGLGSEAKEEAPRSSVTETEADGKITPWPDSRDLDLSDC
Outline: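 HEK293 membranes stably expressing human CB2 (50 µg protein/well) competed with 0.2 nM [3H]-CP55,940 (final) against test compound at 10⁻¹²–10⁻⁵ M in Tris-HCl 50 mM, EGTA 2.5 mM, MgCl₂ 5 mM, 0.1% fatty-acid-free BSA, pH 7.4; 90 min at 30 °C. Nonspecific binding defined with 10 µM GW405833.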

THP-1 [4] = experiment: Antiinflammatory activity in LPS-activated human THP-1 monocytes assessed as decrease in IL-6 level incubated for 24 hrs by ELISA based qRT-PCR analysis; format: functional, cell-based
Outline: (§1)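 THP-1 cells were seeded at 1 x 10⁵ cells/ml for 48 h. For macrophages, cells were differentiated with 0.01 µM PMA for 48 h; monocytes received no PMA. Cells were then given 24 h with or without 10 µg/ml LPS, plus ligands alone or with the CB2R inverse agonist JTE907 (10 µM). Cytokines were measured in 5 µL supernatant (from 1 x 10⁴ cells) by ProQuantum immunoassay, read as pg/ml from kit titration curves; n=3.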

THP-1 [5] = experiment: Antiinflammatory activity in human THP-1 macrophages assessed as decrease in IL-6 level incubated for 24 hrs by ELISA based qRT-PCR analysis; format: functional, cell-based; outline: as §1
THP-1 [6] = experiment: Antiinflammatory activity in human THP-1 macrophages assessed as increase in IL-10 level incubated for 24 hrs by ELISA based qRT-PCR analysis; format: functional, cell-based; outline: as §1
Cannabinoid receptor 2 [7] = biological target: T2, Cannabinoid receptor 2; experiment: Agonist activity at human CB2 receptor overexpressed in CHO-K1 cells assessed as cAMP level incubated for 30 mins by luminescence based assay; format: functional, cell-based
Outline: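 CHO-K1 cells overexpressing human CB2R were plated at 30 000 cells/well and held overnight at 37 °C, 5% CO2. Test samples were added as dose–response solutions with NKH-477 to stimulate adenylate cyclase, then incubated 30 min at 37 °C. cAMP was detected by luminescence after cell lysis. Values were normalized to NKH-477 alone as 100% response. Three independent experiments were run in triplicate.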

Cannabinoid receptor 2 [8] = biological target: Cannabinoid receptor 2 (Mus musculus, UniProt P47936); experiment: Agonist activity at mouse CB2 receptor transfected in CHO-K1 cells assessed as beta2-arrestin recruitment incubated for 90 mins by luminescence based assay; format: functional, cell-based
Cannabinoid receptor 2 (Mus musculus, UniProt P47936), sequence (P47936 whole entry): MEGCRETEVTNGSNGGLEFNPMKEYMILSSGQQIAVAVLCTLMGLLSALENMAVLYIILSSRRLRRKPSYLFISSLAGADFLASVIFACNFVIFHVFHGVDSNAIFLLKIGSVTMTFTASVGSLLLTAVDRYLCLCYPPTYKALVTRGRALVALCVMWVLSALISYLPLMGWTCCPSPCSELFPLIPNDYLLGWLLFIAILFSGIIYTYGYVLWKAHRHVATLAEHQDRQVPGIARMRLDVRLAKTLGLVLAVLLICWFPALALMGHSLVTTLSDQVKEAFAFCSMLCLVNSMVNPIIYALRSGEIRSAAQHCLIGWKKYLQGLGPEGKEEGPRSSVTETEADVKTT
Outline: (§2)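 PathHunter eXpress kit using mouse CB2 receptor in CHO-K1 cells. Cells were seeded 48 h before the assay in kit medium. Compounds in cell plating reagent were incubated 90 min at 37 °C, 5% CO2. Working detection solution was then added for 60 min at room temperature to read β-arrestin recruitment.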

Cannabinoid receptor 1 = Cannabinoid receptor 1 (Homo sapiens, UniProt P21554); experiment: […] human CB1 receptor in CHO cells incubated for 15 mins by plate reader analysis relative to control; format: cell-based
Cannabinoid receptor 1, sequence (P21554 whole entry): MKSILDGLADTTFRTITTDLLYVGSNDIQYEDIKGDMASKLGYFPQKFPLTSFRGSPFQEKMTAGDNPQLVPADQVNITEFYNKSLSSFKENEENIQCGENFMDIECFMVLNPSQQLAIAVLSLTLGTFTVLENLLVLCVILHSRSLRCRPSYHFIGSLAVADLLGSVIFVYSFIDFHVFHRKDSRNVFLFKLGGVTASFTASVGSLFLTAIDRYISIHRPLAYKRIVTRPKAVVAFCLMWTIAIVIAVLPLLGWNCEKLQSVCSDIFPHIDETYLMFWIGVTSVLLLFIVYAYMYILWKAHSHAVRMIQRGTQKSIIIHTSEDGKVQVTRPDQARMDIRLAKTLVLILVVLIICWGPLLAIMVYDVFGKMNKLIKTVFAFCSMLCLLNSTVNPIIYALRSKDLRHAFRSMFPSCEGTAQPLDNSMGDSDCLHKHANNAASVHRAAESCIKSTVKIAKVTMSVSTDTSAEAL
Outline: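 CHO-CB1 C3 cells (human CB1) were seeded at 8000 cells/well in medium with dialyzed FBS and preincubated 15 min at 37 °C. Compounds or the CP55940 control were added for 15 min at 37 °C, then forskolin 10 µM for 5 min. cAMP was read by HTRF after 1 h at room temperature (λex 320 nm, λem 620-665 nm).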

[9] = biological target: Cannabinoid receptor 2 (Mus musculus) (UniProt P47936); experiment: Agonist activity at mouse CB2 receptor transfected in CHO-K1 cells assessed as beta2-arrestin recruitment incubated for 90 mins by luminescence based assay relative to control; format: functional, cell-based; conditions: filed as agonist; outline: as §2
Cannabinoid receptor 2 (Mus musculus), sequence (P47936 whole entry): as the sequence (P47936 whole entry) above

Structure (SMILES)	Activity [1]	IC50 [2]	Ki (Cannabinoid receptor 2 [3])	also measured
COc1cc(Br)cc(C(=O)NC23CC4CC(CC(C4)C2)C3)c1OC	Active	44.6 µM	0.139 µM	
O=C(NC1CCCCC1)c1cn(CCN2CCOCC2)c2cc(Cl)ccc2c1=O				Activity (THP-1 [4]): inactive; Activity (THP-1 [5]): inactive; Activity (THP-1 [6]): inactive
O=C(NC12CC3CC(CC(C3)C1)C2)c1ccc(O)cc1	Active	> 50 µM	1.06 µM	
COc1ccccc1C(=O)NC12CC3CC(CC(C3)C1)C2	Active	48.5 µM	0.387 µM	
O=C(NC12CC3CC(CC(C3)C1)C2)c1cccc(O)c1	Active	25.6 µM		
COc1cccc(C(=O)NC23CC4CC(CC(C4)C2)C3)c1OC	Active	> 50 µM	0.0876 µM	
COc1cccc(C(=O)NC23CC4CC(CC(C4)C2)C3)c1	Active	32.3 µM	0.51 µM	
O=C(NC12CC3CC(CC(C3)C1)C2)c1ccccc1O	Active	> 50 µM		
CCCC(C)(C)c1ccc2c(c1)OC(C)(C)[C@@H]1CC=C(C)C[C@@H]21				EC50 (Cannabinoid receptor 2 [7]): 0.169 µM
O=C(NC12CC3CC(CC(C3)C1)C2)c1cccc(OCc2ccccc2)c1	Active	24.1 µM	0.313 µM	
COc1cccc(C(=O)NC23CC4CC(CC(C4)C2)C3)c1O	Active	> 50 µM	0.153 µM	
COc1cc(Br)cc(C(=O)NC23CC4CC(CC(C4)C2)C3)c1O	Active	38.4 µM		
O=C(NC12CC3CC(CC(C3)C1)C2)c1ccccc1	Active	23.4 µM		
COc1cc(Br)cc(C(=O)NC23CC4CC(CC(C4)C2)C3)c1OCc1ccccc1	Active	8.8 µM	3.2 µM	
COc1ccc(C(=O)NC23CC4CC(CC(C4)C2)C3)cc1	Active	> 50 µM	2.45 µM	
CCCCCCC(C)(C)c1ccc([C@H]2C[C@@H](O)CC[C@@H]2CCCO)c(O)c1				EC50 (Cannabinoid receptor 2 [8]): 0.0004 µM; Emax (Cannabinoid receptor 1): 100%; Emax [9]: 100%
COc1ccc(C(=O)NC23CC4CC(CC(C4)C2)C3)cc1OC	Active	> 50 µM	3 µM	
O=C(NC12CC3CC(CC(C3)C1)C2)c1ccc(OCc2ccccc2)cc1	Active	19.5 µM	3.85 µM	
